Source: PMC7647958 (Molecular imaging and biology, 2020)

Columns and labels:
DX3puro [αvβ6(−)] cells = assay: Cell binding and internalization, DX3puro cells; format: cell-based; details: 60 min; n = 4
Method in brief: (§1)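 Tubes were pretreated with non-fat milk (0.5 % w/v in PBS). DX3puro cells were kept in DMEM with puromycin (2 μg/ml); BxPC-3 cells were kept in RPMI. Both media had 10 % heat-inactivated FBS and 1 % PSG, at 37 °C and 5 % CO2. Integrin expression was checked by flow cytometry beforehand. Radiotracer binding and internalization ran 60 min (n = 4) and are reported as fraction of total radioactivity.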

[1] = PET imaging, radioactivity remaining in the body; format: in vivo, mouse; details: 4 h p.i., i.v., PET imaging studies, tumor-bearing mice, n = 4; mean ± SD
Method in brief: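 Mice bearing xenografts (paired DX3puroβ6/DX3puro or BxPC-3) received 5–7 MBq radiotracer i.v. via tail vein, with mass held at 0.175 nmol (7 nmol/kg for a 25-g mouse). Two mice per scan lay prone under 1.5–2.0 % isoflurane (n = 4/radiotracer). Static PET scans: 15 min at 1, 2, 4 h and 30 min at 6 h p.i., plus CT. Body-retained radioactivity was decay corrected.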

[2] = Serum stability, human serum; format: in vitro ADME
Method in brief: (§2)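 Formulated radiotracer (12.5–25 μl, 2–6 MBq) was added to 0.5 ml of either human or mouse serum and incubated at 37 °C in a sealed tube. At each time point an aliquot was withdrawn and serum proteins were precipitated. The supernatant was analysed by HPLC for intact radiotracer.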

[3] = Biodistribution in mice bearing paired DX3puroβ6/DX3puro xenograft tumors; format: in vivo; details: female, athymic nude, mouse, iv, 0.175 nmol per injection, total radioactivity; for tissue uptake at 1 h: 1 h p.i.
Method in brief: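 Female athymic nude mice carried 3 × 10^6 DX3puro and 3 × 10^6 DX3puroβ6 cells s.c. in DMEM on opposite flanks; studies began at ~0.5 cm tumor diameter. Radiotracer at 1.5–3.3 MBq/animal was given i.v. via tail vein under isoflurane, with mass held at 0.175 nmol by adding nonradioactive peptide. Tissues were taken at 1, 2, 4 or 2, 4, 6 h p.i. (n = 3–4), rinsed and γ-counted; results are decay-corrected % ID/g.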

BxPC-3 [αvβ6(+)] cells = assay: Cell binding and internalization, BxPC-3 cells; format: cell-based; details: 60 min; n = 4; mean ± SD
Method in brief: as §1

[4] = Serum stability, mouse serum; format: in vitro ADME
Method in brief: as §2

CC(C)C[C@H](NC(=O)[C@H](CC(=O)O)NC(=O)CNC(=O)[C@H](CCCNC(=N)N)NC(=O)[C@H](CC(C)C)NC(=O)[C@H](CC(N)=O)NC(=O)[C@@H]1CCCN1C(=O)[C@@H](NC(=O)[C@H](C)NC(=O)[C@H](CC(N)=O)NC(=O)CCOCCOCCOCCOCCOCCOCCOCCOCCOCCOCCOCCOCCOCCOCCOCCOCCOCCOCCOCCOCCOCCOCCOCCOCCOCCOCCOCCOCCNC(=O)CN1CCN(CC(=O)O)CCN(CC(=O)O)CC1)C(C)C)C(=O)N[C@@H](CCC(N)=O)C(=O)N[C@H](C(=O)N[C@@H](CC(C)C)C(=O)N[C@@H](C)C(=O)N[C@@H](CCC(N)=O)C(=O)N[C@@H](CCCNC(=N)N)C(=O)N[C@H](C(=O)N[C@@H](C)C(=O)N[C@@H](CCCNC(=N)N)C(=O)N[C@H](C(=O)NCCOCCOCCOCCOCCOCCOCCOCCOCCOCCOCCOCCOCCOCCOCCOCCOCCOCCOCCOCCOCCOCCOCCOCCOCCOCCOCCOCCOCCC(N)=O)[C@@H](C)O)C(C)C)C(C)C [[^18F]AlF 1, [^18F]AlF NOTA-αvβ6-BP]
binding to DX3puro cells (of total radioactivity) (DX3puro [αvβ6(−)] cells): ≤ 1.2%
internalization into DX3puro cells (of total radioactivity) (DX3puro [αvβ6(−)] cells): ≤ 0.5%
injected radioactivity remaining in the body (decay corrected) [1]: 21.7 ± 3.4%
remaining at 2 h [2]: ≥ 97%
tissue uptake ([3]; DX3puro tumor, uptake in DX3puro tumor, all time points (1, 2, 4 h p.i.)): ≤ 0.3 %ID/g
tissue uptake at 1 h ([3]; DX3puroβ6 tumor, uptake in DX3puroβ6 tumor, n = 3–4, mean ± SD): 2.2 ± 0.5 %ID/g
tissue uptake at 4 h ([3]; DX3puroβ6 tumor, uptake in DX3puroβ6 tumor, 4 h p.i., n = 3–4, mean ± SD): 3 ± 0.7 %ID/g
tissue uptake at 1 h ([3]; blood, blood radioactivity, DX3puroβ6/DX3puro model): ≤ 0.1 %ID/g
binding to BxPC-3 cells (of total radioactivity) (BxPC-3 [αvβ6(+)] cells): 45.1 ± 0.7%
internalization into BxPC-3 cells (of total radioactivity) (BxPC-3 [αvβ6(+)] cells): 31.5 ± 1.3%
remaining at 2 h [4]: 67%
